Source: PubChem (several laboratories)
Most compounds without a hit are left out; they make up all but 1.6% or so of the library.
SDO1 yeast rescue = growth rescue of sdo1-depleted yeast, primary screen, S. cerevisiae, bone marrow failure model; S. cerevisiae sdo1-depleted JHY4D growth rescue, OD600 30 h; stronger effect = higher value; pdr5 snq2 efflux-pump mutant strain; z-score at 10 µM; 140,000 compounds, 0.21% hits;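 active = z-score above 3 at both the 24 hr and the 30 hr optical density reads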
BB579 growth dn = growth inhibitors of yeast BB579 in restrictive medium, primary screen, yeast lifespan-shortening project, S. cerevisiae. OD615, 48 h. inhibition, % at 10 µM. 140,000 compounds, 0.51% hits. AID 804, 2007;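 active = inhibition above a set limit, 3 SD over the mean compound inhibition, cut at about 44% in these data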
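System: Saccharomyces cerevisiae DeaD strain BB579, replicative lifespan model yeast. Buffer or medium: restrictive glucose-based CSMM-D medium. Doses: one dose, 10 µM compound with 0.25% DMSO. Timing: 4 h preincubation and 48 h exposure at 30 °C. Detection: turbidity as optical density at 615 nm. Benchmarks: amphotericin B 10 µg/mL, positive.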
Yeast lifespan up = compounds extending yeast replicative lifespan, primary screen, S. cerevisiae, OD615; 130,000 compounds, 0.68% hits; S. cerevisiae growth with nicotinamide; deaD strain in restrictive glucose medium; AID 775, 2007; inhibition of the nicotinamide effect, % at 10 µM;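 active = inhibition above a set limit, placed 3 SD over the median of all compounds, cut at about 26% in these data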
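assay system = DeaD-strain S. cerevisiae | buffer or medium = restrictive glucose medium | reagent = 1.5 mM nicotinamide | compound = 10 µM single point, 0.25% DMSO | incubation = 48 h compound exposure at 30 °C, humidified | signal = OD615 measurement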
NCF1 inh = p47phox/p22phox peptide binding inhibitors, primary screen, biochemical, uHTS, NADPH oxidase regulatory subunit; 220,000 compounds, 0.53% hits; Neutrophil cytosol factor 1 (Homo sapiens), P14598; inhibition, % at 24.7 µM; AID 1274, 2008; fluorescence polarization, 2 h;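 active = inhibition above about 30%, limit read from the data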
Target sequence (P14598 whole entry, looked up): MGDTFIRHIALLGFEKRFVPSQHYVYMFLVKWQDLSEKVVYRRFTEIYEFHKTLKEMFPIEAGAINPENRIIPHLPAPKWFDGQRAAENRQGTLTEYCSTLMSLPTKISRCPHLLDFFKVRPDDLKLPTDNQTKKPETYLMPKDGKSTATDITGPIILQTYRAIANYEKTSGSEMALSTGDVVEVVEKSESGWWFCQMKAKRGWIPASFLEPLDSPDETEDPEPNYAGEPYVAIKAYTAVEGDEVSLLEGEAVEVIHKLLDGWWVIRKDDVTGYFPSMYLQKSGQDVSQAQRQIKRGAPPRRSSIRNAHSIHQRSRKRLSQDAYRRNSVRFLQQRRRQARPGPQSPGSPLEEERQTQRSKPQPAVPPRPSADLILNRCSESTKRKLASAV
RBBP9 inh = human RBBP9 inhibitors, primary screen, biochemical, fluorescence polarization, FP-Rh probe, HTS. Serine hydrolase RBBP9 (Homo sapiens), O75884. recombinant RBBP9. inhibition, % at 7.94 µM. 220,000 compounds, 0.2% hits;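 active = inhibition above the campaign mean of all tested compounds plus 3 SD, cut at about 14% in these data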
Target sequence (O75884 whole entry, looked up): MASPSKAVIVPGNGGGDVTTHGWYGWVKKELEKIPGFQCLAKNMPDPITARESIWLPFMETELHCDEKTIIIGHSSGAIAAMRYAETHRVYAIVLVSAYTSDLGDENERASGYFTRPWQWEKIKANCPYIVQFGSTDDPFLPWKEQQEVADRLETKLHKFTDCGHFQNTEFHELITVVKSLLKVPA
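System: RBBP9 protein / Buffer or medium: Tris/NaCl buffer pH 8.0 with 0.1% Pluronic / Probe or stimulus: Serine-hydrolase probe FP-Rh, 375 nM pre-mixing / Dosing: 7.94 µM single dose, 0.794% DMSO / Times: enzyme-compound preincubation 30 min, then probe labeling 45 min, 25 °C / Technique: fluorescence polarization (mP), excitation 525 nm, emission 598 nm / Replication: singlicate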
TbHK1 inh = Trypanosoma brucei hexokinase 1 inhibitors, primary screen, biochemical, G6PDH-coupled NADH absorbance, MLSCN library; hexokinase 1 [Trypanosoma brucei]; recombinant TbHK1, G6PDH-coupled NADH A340; inhibition, % at 10 µM; 220,000 compounds, 0.11% hits; AID 1430, 2008;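 active = inhibition of 50% or more in the single-dose primary screen; inactive = inhibition below 50%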
sdo1 rescue conf = SDO1-depleted yeast growth rescue, concentration-response, diseases of bone marrow failure, JHY4D, OD600; OD recovery (concentration not given with the values); S. cerevisiae JHY4D (SDO1-depleted) growth rescue, 30 h; stronger effect = higher value; efflux-deficient strain, SNQ2 and PDR5 mutated; 440 compounds, 44% hits; shares compounds with SDO1 yeast rescue;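 active = yeast growth recovered at 30 hours, either rising with dose fitted slope above 0.001 or with average optical density gain above 0.07, some results past the limit were not filed as active; inactive = growth falling with dose or no effect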
Numbers stand for hits.

CCOC(=O)c1cnc2ccc(C)cc2c1Sc1ccc(F)cc1 was read as SDO1 yeast rescue 13, BB579 growth dn inactive, Yeast lifespan up inactive, NCF1 inh inactive, RBBP9 inh inactive, TbHK1 inh inactive and sdo1 rescue conf 0.097.
CCOC(=O)c1sc2nc3c(SCC(=O)O)cc(C(=O)c4cc(F)ccc4O)cn3c(=O)c2c1C was read as SDO1 yeast rescue 3.1, BB579 growth dn inactive, Yeast lifespan up inactive, NCF1 inh inactive, RBBP9 inh inactive, TbHK1 inh inactive and sdo1 rescue conf inactive.
O=C1/C(=C/c2ccc([N+](=O)[O-])cc2)C=C(c2ccccc2)N1c1ccccc1 was read as SDO1 yeast rescue inactive, BB579 growth dn inactive, Yeast lifespan up inactive, NCF1 inh inactive, RBBP9 inh inactive and TbHK1 inh inactive.
Screening CCc1c(O)c(-c2ccccc2)c(=O)n(-c2ccccn2)c1-c1ccccc1 returned NCF1 inh inactive, RBBP9 inh inactive and TbHK1 inh inactive.
COCCn1c(=NC(=O)c2cc(-c3cccs3)nc3ccccc23)sc2cc(S(N)(=O)=O)ccc21 was read as SDO1 yeast rescue 9.4, BB579 growth dn inactive, Yeast lifespan up inactive, NCF1 inh inactive, RBBP9 inh inactive, TbHK1 inh inactive and sdo1 rescue conf 0.071.
Screening Cc1nn(CC(O)CN2c3ccccc3Sc3ccccc32)c(C)c1Br (stereo not drawn) returned SDO1 yeast rescue 4.5, BB579 growth dn inactive, Yeast lifespan up inactive, NCF1 inh inactive, RBBP9 inh inactive, TbHK1 inh inactive and sdo1 rescue conf inactive.
Screening CC(C)CC(NC(=O)COc1ccccc1)C(=O)O (stereo not drawn) returned SDO1 yeast rescue inactive, BB579 growth dn inactive, Yeast lifespan up inactive, RBBP9 inh inactive and TbHK1 inh inactive.
For COc1ccccc1NC(=O)c1nn(-c2cccc(C(F)(F)F)c2)ccc1=O the results were SDO1 yeast rescue 7.2, BB579 growth dn inactive, Yeast lifespan up inactive, NCF1 inh inactive, RBBP9 inh inactive, TbHK1 inh inactive and sdo1 rescue conf inactive.
CCOC(=O)N1CCN(C(=O)CSc2ccc3nnc(-c4cccnc4)n3n2)CC1 was read as NCF1 inh inactive, RBBP9 inh inactive and TbHK1 inh inactive.
For CN(C)CCNC(=O)c1cccc(S(=O)(=O)Nc2ccccc2F)c1 the results were NCF1 inh inactive, RBBP9 inh inactive and TbHK1 inh inactive.
For Cc1cc(C)c(-c2c(O)c3c(n(C)c2=O)CC(C)(C)CC3=O)c(C)c1 the results were SDO1 yeast rescue 10, BB579 growth dn inactive, Yeast lifespan up inactive, NCF1 inh inactive, RBBP9 inh inactive, TbHK1 inh inactive and sdo1 rescue conf 0.08.
For Cc1ccc(NC(=O)Cn2c(O)c(N=NC(N)=O)c3ccccc32)cc1 the results were NCF1 inh inactive, RBBP9 inh inactive and TbHK1 inh inactive.
Cn1c(=O)c2[nH]c(CN3CCN(Cc4ccccc4)CC3)nc2n(C)c1=O was read as SDO1 yeast rescue inactive, BB579 growth dn inactive, Yeast lifespan up inactive, NCF1 inh inactive, RBBP9 inh inactive and TbHK1 inh inactive.
Cc1ccc(-c2noc(-c3ccoc3C)n2)cc1 was read as NCF1 inh inactive, RBBP9 inh inactive and TbHK1 inh inactive.
`Cc1cccc2c(SCC(=O)NCC3CCCO3)nc(-c3ccc(F)cc3)nc12` (stereo not drawn) gave SDO1 yeast rescue inactive, BB579 growth dn inactive, Yeast lifespan up inactive, NCF1 inh inactive, RBBP9 inh inactive, TbHK1 inh inactive and sdo1 rescue conf 0.11.
C=CCn1c(SCc2ccc(C(=O)NCCO)cc2)nc2sc(C)c(C)c2c1=O was read as NCF1 inh inactive, RBBP9 inh inactive and TbHK1 inh inactive.
`Oc1ccc(-c2nc3ccccc3s2)c(O)c1` gave NCF1 inh inactive, RBBP9 inh inactive and TbHK1 inh inactive.
CCN(CC)S(=O)(=O)c1cc(C(=O)Nc2cccnc2)ccc1Cl was read as SDO1 yeast rescue 3.3, BB579 growth dn inactive, Yeast lifespan up inactive, NCF1 inh inactive, RBBP9 inh inactive, TbHK1 inh inactive and sdo1 rescue conf 0.093.
`O=C(N1CCN(c2ccccc2)CC1)C(F)(F)C(F)(F)F` gave SDO1 yeast rescue 3.4, BB579 growth dn inactive, Yeast lifespan up inactive, NCF1 inh inactive, RBBP9 inh inactive, TbHK1 inh inactive and sdo1 rescue conf inactive.
`NS(=O)(=O)c1ccc(NC(=O)COc2ncnc3c2cnn3-c2ccccc2)cc1` gave NCF1 inh inactive, RBBP9 inh inactive and TbHK1 inh inactive.
`O=C(C1CCCCC1)N(Cc1ccccc1)c1ccccn1` gave SDO1 yeast rescue 11, BB579 growth dn inactive, Yeast lifespan up inactive, NCF1 inh inactive, RBBP9 inh inactive, TbHK1 inh inactive and sdo1 rescue conf 0.078.
For COC(=O)[C@H](C)NC(=O)COc1ccccc1 the results were SDO1 yeast rescue 3.8, BB579 growth dn inactive, Yeast lifespan up inactive, NCF1 inh inactive, RBBP9 inh inactive, TbHK1 inh inactive and sdo1 rescue conf inactive.
`C/C(CC(=O)Nc1ccccn1)=N\NC(=O)c1cccc(C)c1` gave NCF1 inh inactive, RBBP9 inh inactive and TbHK1 inh inactive.
For O=S(=O)(c1ccc2c(c1)OCCO2)N1CCC(c2nc3ccc(Cl)cc3[nH]2)CC1 the results were SDO1 yeast rescue 9.1, BB579 growth dn inactive, Yeast lifespan up inactive, NCF1 inh inactive, RBBP9 inh inactive, TbHK1 inh inactive and sdo1 rescue conf inactive.
CC(C)OCCCNC(=O)C(=O)N/N=C/c1ccc(OCc2ccccc2)cc1 was read as NCF1 inh inactive, RBBP9 inh inactive and TbHK1 inh inactive.
For CCOc1cc(OCC)cc(C(=O)NCCCN2CCOCC2)c1 the results were NCF1 inh inactive, RBBP9 inh inactive and TbHK1 inh inactive.
COc1ccc(-c2nnc(SCC(=O)O)n2C)cc1OC was read as NCF1 inh inactive, RBBP9 inh inactive and TbHK1 inh inactive.
